According to ChEMBL document CHEMBL1142741, “Norpiperidine imidazoazepines as a new class of potent, selective, and nonsedative H1 antihistamines” (J Med Chem, 2005):

How the values were obtained:
[1] = Solubility in 0.1 M NaOH at pH 13.0; assay type: physicochemical
Outline: (§1)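 Excess or stated amounts of solute were shaken in closed vials of solvent for 24 h at 20 °C, following Higuchi and Connors. For clear solutions, only pH was recorded and solubility was taken as solute added per solvent volume. Turbid samples were filtered through 0.45 µm, the filtrate pH was recorded, and concentration was measured by UV absorption.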

[2] = Solubility in buffer (pH 10) at pH 10.2; assay type: physicochemical; outline: as §1
[3] = Solubility in simulated gastric fluid at pH 3.1; assay type: physicochemical; outline: as §1
[4] = Solubility in buffer (pH 4) at pH 5.4; assay type: physicochemical; outline: as §1
[5] = Solubility in buffer (pH 2) at pH 4.8; assay type: physicochemical; outline: as §1
[6] = Solubility in simulated intestinal fluid at pH 10.1; assay type: physicochemical; outline: as §1
[7] = Solubility in buffer (pH 6) at pH 9.2; assay type: physicochemical; outline: as §1
[8] = Solubility in 0.1 M HCl at pH 2.7; assay type: physicochemical; outline: as §1
[9] = Solubility in buffer of (pH 8) at pH 9.0; assay type: physicochemical; conditions: buffer (pH 8); outline: as §1
Cavia porcellus [10] = test: Effective dose for inhibition of skin reactions induced by Ascaris allergens in guinea pig by 2 hr after the oral administration
Rattus norvegicus [11] = test: Effective dose for the inhibition of 48/80-induced lethal anaphylactic reaction was determined in rat by 1 hour after subcutaneous administration; assay type: functional; conditions: sc
Outline: (§2)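 Compound or solvent was given sc 1 h or po 2 h beforehand at 10 mL/kg, dosed as base equivalents from a 0.04-10 mg/kg geometric series, five rats per dose.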

Cavia porcellus [12] = test: Effective dose for inhibition of skin reactions induced by substance P in guinea pig by 2 hr after the oral administration
Canis familiaris [13] = test: Onset action against Ascaris allergens induced cutaneous reactions was determined by oral administration at four times the peak effect dose in dog; assay type: functional, Canis lupus familiaris
Outline: (§3)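 Beagle dogs of both sexes, selected for sensitivity to Ascaris allergens (ACF, 1/100 in saline), injected intradermally at three chest sites. Wheal diameter and skin thickness increase were read 15 min after injection, before and 1, 4, 20 and 72 h after oral dosing. Onset and duration were estimated graphically at four times the peak-effect dose.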

Rattus norvegicus [14] = test: Effective dose for blockade of skin reactions induced by Ascaris allergens in rat by 2 hr after the subcutaneous administration; assay type: functional; conditions: sc
Outline: (§4)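 Male Wistar rats (200-240 g) were passively sensitized with intradermal ovalbumin-specific IgE serum; 50 h later histamine (50 µg), serotonin (0.1 µg) and Ascaris allergens (1/2 in saline) were injected intradermally at dorsal sites. Compound was given sc 2 h before challenge, with two observers' scores summed. Histamine and serotonin: inhibition score <4, blockade <3. PCA and Ascaris: score <3. ED50 by Finney's method, five animals per dose.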

Cavia porcellus [15] = test: Effective dose for blockade of skin reactions induced by histamine in guinea pig by 2 hr after the oral administration
Rattus norvegicus [16] = test: Effective dose for blockade of skin reactions induced by histamine in rat by 2 hr after the subcutaneous administration; assay type: functional; conditions: sc; outline: as §4
[17] = pKa2 value was determined; assay type: physicochemical
Outline: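 logP was measured in octanol/pH 12 buffer; pKa was measured by the Sirius PCA 101 method.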

[18] = Partition coefficient (logP); assay type: physicochemical; conditions: octanol/water
Rattus norvegicus [19] = test: Effective dose for blockade of skin reactions induced by passive cutaneous anaphylaxis in rat by 2 hr after the subcutaneous administration; assay type: functional; conditions: sc; outline: as §4
Rattus norvegicus [20] = test: Effective dose for inhibition of skin reactions induced by histamine in rat by 2 hr after the subcutaneous administration; assay type: functional; conditions: sc; outline: as §4
Rattus norvegicus [21] = test: Effective dose for the inhibition of 48/80-induced lethal anaphylactic reaction was determined in rat by 2 hours after oral administration; assay type: functional; outline: as §2
Canis familiaris [22] = test: Peak effective dose for inhibition of skin reactions induced by Ascaris allergens in dog by 4 hr after the oral administration; conditions: Canis lupus familiaris
Rattus norvegicus [23] = test: Effective dose for inhibition of skin reactions induced by serotonin in rat by 2 hr after the subcutaneous administration; assay type: functional; conditions: sc; outline: as §4
Histamine H1 receptor = Histamine H1 receptor (Homo sapiens, UniProt P35367); test: Binding affinity for H1 histamine receptor expressed in CHO cells; assay type: cell-based
Cavia porcellus [24] = test: Effective dose for inhibition of skin reactions induced by histamine in guinea pig by 2 hr after the oral administration
[25] = pKa1 value was determined; assay type: physicochemical; conditions: read-out: pKa1
Canis familiaris [26] = test: Duration of action against Ascaris allergens induced cutaneous reactions was determined by oral administration at four times the peak effect dose in dog; assay type: functional, Canis lupus familiaris; outline: as §3
Rattus norvegicus [27] = test: Effective dose for the inhibition of 48/80-induced lethal anaphylactic reaction was determined in rat by 2 hour after oral administration; assay type: functional; outline: as §2
[28] = Solubility in buffer (pH 2) at pH 1.1; assay type: physicochemical; conditions: in the assay text read “pH 1.8” for “pH 1.1”; outline: as §1
[29] = Solubility in buffer (pH 4) at pH 2.9; assay type: physicochemical; outline: as §1
[30] = Solubility in buffer (pH 10) at pH 4.3; assay type: physicochemical; outline: as §1
[31] = Solubility in simulated intestinal fluid at pH 2.3; assay type: physicochemical; outline: as §1
[32] = Solubility in 0.1 M HCl at pH 1.0; assay type: physicochemical; outline: as §1
[33] = Solubility in water at pH 2.0; assay type: physicochemical; outline: as §1
[34] = Solubility in buffer (pH 6) at pH 4.2; assay type: physicochemical; outline: as §1
[35] = Solubility in water mg/mL; assay type: physicochemical; outline: as §1
[36] = Solubility in buffer (pH 8) at pH 3.8; assay type: physicochemical; outline: as §1
[37] = Solubility in simulated gastric fluid at pH 1.1; assay type: physicochemical; outline: as §1
[38] = Solubility in 0.1 M NaOH at pH 12.6; assay type: physicochemical; outline: as §1

Histamine H1 receptor, sequence (P35367 whole entry): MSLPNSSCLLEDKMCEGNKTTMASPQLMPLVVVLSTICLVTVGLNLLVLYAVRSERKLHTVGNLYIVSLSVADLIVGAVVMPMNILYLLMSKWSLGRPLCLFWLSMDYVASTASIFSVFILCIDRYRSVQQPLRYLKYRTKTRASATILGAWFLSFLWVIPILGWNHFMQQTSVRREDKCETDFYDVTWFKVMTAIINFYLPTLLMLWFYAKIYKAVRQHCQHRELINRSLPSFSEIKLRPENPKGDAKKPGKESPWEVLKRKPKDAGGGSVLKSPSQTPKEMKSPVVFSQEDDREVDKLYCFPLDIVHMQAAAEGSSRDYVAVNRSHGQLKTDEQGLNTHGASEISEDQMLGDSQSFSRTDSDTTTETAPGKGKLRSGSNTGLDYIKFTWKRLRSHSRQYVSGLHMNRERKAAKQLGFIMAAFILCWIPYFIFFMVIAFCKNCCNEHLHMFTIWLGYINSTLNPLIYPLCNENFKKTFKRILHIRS

| Compound | ED50 (Cavia porcellus [10]) [mg/kg] | ED50 (Rattus norvegicus [11]) [mg/kg] | ED50 (Cavia porcellus [12]) [mg/kg] | Time (Canis familiaris [13]) [h] | ED50 (Rattus norvegicus [14]) [mg/kg] | ED50 (Cavia porcellus [15]) [mg/kg] | ED50 (Rattus norvegicus [16]) [mg/kg] | logP [18] | ED50 (Rattus norvegicus [19]) [mg/kg] | ED50 (Rattus norvegicus [20]) [mg/kg] | ED50 (Canis familiaris [22]) [mg/kg] | ED50 (Rattus norvegicus [23]) [mg/kg] | Ki (Histamine H1 receptor) [nM] | ED50 (Cavia porcellus [24]) [mg/kg] | pKa [25] | Time (Canis familiaris [26]) [h] | ED50 (Rattus norvegicus [27]) [mg/kg] | also measured |
| --- | --- | --- | --- | --- | --- | --- | --- | --- | --- | --- | --- | --- | --- | --- | --- | --- | --- | --- |
| Cl.NC(=O)c1cnc2n1CCc1ccccc1C21CCNCC1 | – | – | – | – | – | – | – | – | – | – | – | – | – | – | – | – | – | solubility [1]: 0.93 mg/mL; solubility [2]: 1.65 mg/mL; solubility [3]: > 20 mg/mL; solubility [4]: > 20 mg/mL; solubility [5]: > 20 mg/mL; solubility [6]: 1.69 mg/mL; solubility [7]: 8.04 mg/mL; solubility [8]: > 20 mg/mL; solubility [9]: 12.2 mg/mL |
| Cn1ccc2c1CCn1ccnc1C2=C1CCNCC1 | 8.7 | 0.028 | 1.7 | <1 | 0.13 | 0.96 | 0.13 | 1.25 | 0.08 | 0.08 | 0.038 | > 0.16 | 22 | 0.24 | 9.85 | 35 | – | Pka2 [17]: 6.52; ED50 (Rattus norvegicus [21]): 0.76 mg/kg |
| Cn1ccc2c1C(=O)Cn1ccnc1C2=C1CCNCC1 | 0.42 | 0.037 | > 2.5 | <1 | 2.9 | 0.08 | 0.95 | – | 0.42 | 0.55 | 0.018 | > 10 | 12 | 0.02 | – | 13 | 0.34 | – |
| Cl.Cl.O=C(O)COCCN1CCN([C@H](c2ccccc2)c2ccc(Cl)cc2)CC1 [LEVOCETIRIZINE DIHYDROCHLORIDE] | > 2.5 | – | > 2.5 | <1 | 3.6 | 0.14 | 0.68 | – | 2.7 | 0.68 | 0.14 | > 10 | – | 0.046 | – | 30 | 1.2 | – |
| CCOC(=O)N1CCC(=C2c3ccc(Cl)cc3CCc3cccnc32)CC1 [LORATADINE] | 0.42 | 0.29 | 2.2 | <1 | 2.7 | 0.32 | 1.8 | – | 1.6 | 0.89 | 0.2 | 6.2 | – | 0.08 | – | 33 | 0.22 | – |
| Cl.Cl.NC(=O)c1cnc2n1CCc1ccccc1C21CCNCC1 [VAPITADINE DIHYDROCHLORIDE] | 1.2 | 0.056 | 1.6 | <1 | 2.7 | 0.14 | 1.4 | 1.18 | 2.3 | 0.51 | 0.024 | > 10 | 19 | 0.1 | 9.88 | 21 | 1.2 | solubility [28]: > 20 mg/mL; solubility [29]: > 20 mg/mL; solubility [30]: > 20 mg/mL; solubility [31]: > 20 mg/mL; solubility [32]: > 20 mg/mL; pKa ([17]; read-out: pKa2): 3; solubility [33]: > 20 mg/mL; solubility [34]: > 20 mg/mL; solubility [35]: > 20 mg/mL; solubility [36]: > 20 mg/mL; solubility [37]: > 20 mg/mL; solubility [38]: 3.09 mg/mL |
